Measurements: ChEMBL document CHEMBL4033790, “Design and Synthesis of Novel Deuterated Ligands Functionally Selective for the γ-Aminobutyric Acid Type A Receptor (GABAAR) α6 Subtype with Improved Metabolic Stability and Enhanced Bioavailability” (J Med Chem, 2018)
≈ marks a conversion by molar mass, not a printed value. Calls of active or inactive are those of the source. The calls are words filed in the database; no cut-off is given here.

How the values were obtained:
[1] = Metabolic stability in human liver microsomes assessed as parent compound remaining at 10 uM after 60 mins by LC-MS analysis; format: ADME, microsome; settings: read-out: Stability
Procedure, shortened: (§1)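 The 60 min samples of the microsomal incubation (10 μM compound, human or mouse liver microsomes at 0.5 mg/mL, NADPH regenerating system, 37 °C) were analysed by LC-MS. Detection used SIM mode with dual ESI/APCI ionization, calibrated to the retention times and masses of the parent and its O-demethylated metabolites. Peak intensities were measured.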

[2] = Metabolic stability in mouse liver microsomes assessed as parent compound remaining at 10 uM after 60 mins by LC-MS analysis; format: ADME, microsome; settings: read-out: Stability; procedure, shortened: as §1
HEK-293T = assay: Cytotoxicity against HEK293T cells assessed as reduction in cell viability up to 400 uM after 48 hrs by CellTiter-Glo assay; format: cell-based; settings: human
Procedure, shortened: (§2)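 HEK293T and HepG2 cells grown in high-glucose DMEM with non-essential amino acids, 10 mM HEPES, penicillin/streptomycin and 10% heat-inactivated FBS. Cells were harvested with trypsin and plated; compound was pin-transferred 3 h later. Incubation was 48 h, then CellTiter-Glo luminescence was read. Controls were DMSO (negative) and a cytotoxic aminoketone (positive). Quadruplicates, three independent runs, normalized to controls, nonlinear regression.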

HepG2 = assay: Cytotoxicity against human HepG2 cells assessed as reduction in cell viability up to 400 uM after 48 hrs by CellTiter-Glo assay; format: cell-based; settings: hepg2, 48 h; procedure, shortened: as §2
Mus musculus = assay: Neurotoxicity in Swiss Webster mouse assessed as induction of motor impairment at 40 mg/kg administered via oral gavage measured after 10 to 60 mins by rotarod method; format: toxicity, organism-based; settings: in vivo
Procedure, shortened: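 Female mice were given a single oral gavage dose of 40 mg/kg, either in 50% PBS/40% propylene glycol/10% DMSO or, for poorly soluble compounds, in 2% polyethylene glycol plus 2.5% hydroxymethyl cellulose. Rotarod performance was tested 10, 30 and 60 min after dosing, with diazepam 5 mg/kg as positive control.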

[3] = Cmax in Wistar rat plasma at 10 mg/kg, ip administered as single dose measured at 5 to 720 mins post dose by HPLC-MS/MS analysis; format: ADME, organism-based; parameters: dose 10 mg/kg, route intraperitoneal
Procedure, shortened: (§3)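 Male Wistar rats (250-350 g) given a single 10 mg/kg i.p. dose of a 5 mg/ml suspension in 85% distilled water, 14% propylene glycol, 1% Tween 80. Three rats per time point (5, 20, 60, 180, 720 min). Blood and brain were collected after sacrifice. Drug was recovered by solid phase extraction and quantified by HPLC-MS/MS.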

[4] = Tmax in Wistar rat plasma at 10 mg/kg, ip administered as single dose by HPLC-MS/MS analysis; format: ADME, organism-based
Procedure, shortened: (§4)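 Male Wistar rats (250–350 g) received a single i.p. dose of 10 mg/kg as a 5 mg/ml suspension in 85% water, 14% propylene glycol and 1% Tween 80. Three rats per time point were sacrificed at 5, 20, 60, 180 and 720 min for plasma and brain. Samples were cleaned up by solid-phase extraction and quantified by HPLC-MS/MS.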

[5] = AUC (0 to 12 hrs) in Wistar rat plasma at 10 mg/kg, ip administered as single dose by HPLC-MS/MS analysis; format: ADME, organism-based; parameters: time < 12 hr, dose 10 mg/kg, route intraperitoneal
[6] = Terminal elimination half-life in Wistar rat plasma at 10 mg/kg, ip administered as single dose by HPLC-MS/MS analysis; format: ADME, organism-based; settings: read-out: beta t1/2 (converted); procedure, shortened: as §4
[7] = Cmax in Wistar rat brain at 10 mg/kg, ip administered as single dose measured at 5 to 720 mins post dose by HPLC-MS/MS analysis; format: ADME, organism-based; parameters: dose 10 mg/kg, route intraperitoneal; procedure, shortened: as §3
[8] = Tmax in Wistar rat brain at 10 mg/kg, ip administered as single dose by HPLC-MS/MS analysis; format: ADME, organism-based; procedure, shortened: as §4
Brain [9] = assay: AUC (0 to 12 hrs) in Wistar rat brain at 10 mg/kg, ip administered as single dose by HPLC-MS/MS analysis; format: ADME, organism-based; parameters: dose 10 mg/kg, time < 12 hr, route intraperitoneal; settings: in vivo
[10] = Terminal elimination half-life in Wistar rat brain at 10 mg/kg, ip administered as single dose by HPLC-MS/MS analysis; format: ADME, organism-based; settings: read-out: beta t1/2 (converted); procedure, shortened: as §4
[11] = Ratio of brain AUC (0 to t) to plasma AUC (0 to t), Kp of the compound in Wistar rat at 10 mg/kg, ip administered as single dose by HPLC-MS/MS analysis; format: ADME, organism-based
[12] = molecular target: Voltage-gated inwardly rectifying potassium channel KCNH2 (Homo sapiens, UniProt Q12809); assay: Displacement of [3H]-dofetilide from human ERG expressed in HEK cell membranes at >10 uM after 60 to 90 mins by scintillation counting
Brain [13] = assay: Fraction unbound in Wistar rat brain at 10 mg/kg, ip administered as single dose measured at 5 to 720 mins post dose by HPLC-MS/MS analysis; format: ADME, organism-based; settings: in vivo
Procedure, shortened: (§5)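 Free fraction in rat plasma and brain tissue was measured in vitro by rapid equilibrium dialysis. Exposure came from male Wistar rats (250-350 g) given a single 10 mg/kg IP dose, as a 5 mg/ml suspension in 85% water, 14% propylene glycol and 1% Tween 80. Three rats per time point (5–720 min); brain analysed by HPLC-MS/MS after solid-phase extraction.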

Brain [14] = assay: Unbound AUC in Wistar rat brain at 10 mg/kg, ip administered as single dose measured at 5 to 720 mins post dose by HPLC-MS/MS analysis; format: ADME, organism-based; settings: in vivo; procedure, shortened: as §5
[15] = Aqueous solubility of the compound in DI water at pH 7 after 2 hrs by LC-MS analysis; format: physicochemical; settings: buffer, pH 7, 2 h
Procedure, shortened: (§6)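 10 mg compound dissolved in 2 mL DMAC; 10 μL of this added to 2 mL DI water (pH 7, sonicated) or 2 mL 0.01 M aq HCl (pH 2), held 2 h at 37 °C. Filtered through 0.45 micron filter, then quantified by LC-MS in SIM mode against calibration curves of standards in DMAC (n = 5); n=3.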

[16] = Solubility of the compound in 0.01M HCl at pH 2 after 2 hrs by LC-MS analysis; format: physicochemical; settings: buffer, pH 2, 2 h; procedure, shortened: as §6
[17] = molecular target: Muscarinic acetylcholine receptor M4 (Homo sapiens) (UniProt P08173); assay: Displacement of [3H]-QNB from human recombinant M4 receptor expressed in HEK293 cells at 10 uM after 60 to 90 mins by scintillation counting; format: cell-based
Procedure, shortened: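 Primary single-concentration radioligand displacement screen run by the NIMH Psychoactive Drug Screening Program across a 46-target panel that includes hERG. The read-out is percent inhibition of specific radioligand binding. Any compound displacing more than 50% of radioligand went on to secondary binding assays to determine Ki.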

[18] = molecular target: GABA-A receptor; alpha-6/beta-3/gamma-2 (Homo sapiens) (UniProt P18507+P28472+Q16445); assay: Positive allosteric modulation of GABA-A receptor alpha6beta3gamma2 (unknown origin) expressed in Xenopus laevis oocytes assessed as potentiation of EC3 GABA induced currents up to 10 uM at -60 mV holding potential by electrophysiological method; format: cell-based; settings: tested as the 2H-labelled form
Procedure, shortened: (§7)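 Stage 5–6 defolliculated Xenopus oocytes were injected with 2.5 ng total mRNA per oocyte: α1, α2, α3 or α5 with β3 and γ2 at 1:1:5, and α4 or α6 with β3 and γ2 at 3:1:5. Oocytes were kept ≥36 h at 18 °C in NDE medium before recording. Compounds were co-applied with GABA titrated to EC3-5 for each oocyte. Curves were fitted with the Hill equation; mean ± SEM from ≥3 oocytes across two batches.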

[19] = molecular target: GABA-A receptor; alpha-1/beta-3/gamma-2 (Homo sapiens) (UniProt P14867+P18507+P28472); assay: Positive allosteric modulation of GABA-A receptor alpha1beta3gamma2 (unknown origin) expressed in Xenopus laevis oocytes assessed as potentiation of EC3 GABA induced currents up to 100 uM at -60 mV holding potential by electrophysiological method relative to GABA; format: cell-based; settings: tested as the 2H-labelled form; procedure, shortened: as §7
[20] = molecular target: GABA-A receptor; alpha-2/beta-3/gamma-2 (Homo sapiens) (UniProt P18507+P28472+P47869); assay: Positive allosteric modulation of GABA-A receptor alpha2beta3gamma2 (unknown origin) expressed in Xenopus laevis oocytes assessed as potentiation of EC3 GABA induced currents up to 100 uM at -60 mV holding potential by electrophysiological method relative to GABA; format: cell-based; settings: tested as the 2H-labelled form; procedure, shortened: as §7
[21] = molecular target: GABA-A receptor; alpha-3/beta-3/gamma-2 (Homo sapiens) (UniProt P18507+P28472+P34903); assay: Positive allosteric modulation of GABA-A receptor alpha3beta3gamma2 (unknown origin) expressed in Xenopus laevis oocytes assessed as potentiation of EC3 GABA induced currents up to 100 uM at -60 mV holding potential by electrophysiological method relative to GABA; format: cell-based; settings: tested as the 2H-labelled form; procedure, shortened: as §7
[22] = molecular target: GABA A receptor alpha-4/beta-3/gamma-2 (Homo sapiens) (UniProt P18507+P28472+P48169); assay: Positive allosteric modulation of GABA-A receptor alpha4beta3gamma2 (unknown origin) expressed in Xenopus laevis oocytes assessed as potentiation of EC3 GABA induced currents up to 100 uM at -60 mV holding potential by electrophysiological method relative to GABA; format: cell-based; settings: tested as the 2H-labelled form; procedure, shortened: as §7
[23] = molecular target: GABA-A receptor; alpha-5/beta-3/gamma-2 (Homo sapiens) (UniProt P18507+P28472+P31644); assay: Positive allosteric modulation of GABA-A receptor alpha5beta3gamma2 (unknown origin) expressed in Xenopus laevis oocytes assessed as potentiation of EC3 GABA induced currents up to 100 uM at -60 mV holding potential by electrophysiological method relative to GABA; format: cell-based; settings: tested as the 2H-labelled form; procedure, shortened: as §7

Chain of Voltage-gated inwardly rectifying potassium channel KCNH2 (Q12809 whole entry): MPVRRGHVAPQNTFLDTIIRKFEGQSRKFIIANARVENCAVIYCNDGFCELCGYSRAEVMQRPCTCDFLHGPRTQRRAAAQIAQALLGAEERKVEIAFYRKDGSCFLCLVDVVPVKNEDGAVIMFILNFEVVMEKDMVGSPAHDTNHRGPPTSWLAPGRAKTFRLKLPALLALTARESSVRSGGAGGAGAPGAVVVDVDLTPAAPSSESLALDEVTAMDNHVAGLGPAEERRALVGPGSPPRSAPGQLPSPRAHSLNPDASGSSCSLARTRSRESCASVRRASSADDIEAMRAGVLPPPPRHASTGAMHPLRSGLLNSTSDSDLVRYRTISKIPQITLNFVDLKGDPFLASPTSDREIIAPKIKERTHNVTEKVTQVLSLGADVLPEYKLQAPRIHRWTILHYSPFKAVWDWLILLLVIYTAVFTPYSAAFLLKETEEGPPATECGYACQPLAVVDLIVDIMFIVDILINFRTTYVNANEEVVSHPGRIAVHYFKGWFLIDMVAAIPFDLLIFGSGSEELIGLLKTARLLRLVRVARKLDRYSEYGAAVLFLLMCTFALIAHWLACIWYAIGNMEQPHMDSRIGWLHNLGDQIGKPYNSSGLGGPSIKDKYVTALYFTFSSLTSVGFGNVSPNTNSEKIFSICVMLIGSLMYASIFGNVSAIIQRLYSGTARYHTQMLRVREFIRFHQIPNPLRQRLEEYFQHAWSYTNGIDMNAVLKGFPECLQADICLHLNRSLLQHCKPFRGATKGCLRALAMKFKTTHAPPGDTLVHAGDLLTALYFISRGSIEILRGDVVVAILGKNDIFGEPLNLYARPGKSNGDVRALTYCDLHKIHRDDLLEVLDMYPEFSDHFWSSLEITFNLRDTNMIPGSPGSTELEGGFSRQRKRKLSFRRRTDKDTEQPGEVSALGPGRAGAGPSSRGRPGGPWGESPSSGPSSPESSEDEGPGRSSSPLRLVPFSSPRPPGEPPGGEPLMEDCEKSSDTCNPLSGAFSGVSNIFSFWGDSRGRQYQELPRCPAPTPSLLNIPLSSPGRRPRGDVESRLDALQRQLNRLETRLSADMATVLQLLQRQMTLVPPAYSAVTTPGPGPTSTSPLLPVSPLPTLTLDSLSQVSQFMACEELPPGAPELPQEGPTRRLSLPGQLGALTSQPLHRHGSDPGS
Chain of Muscarinic acetylcholine receptor M4 (Homo sapiens) (P08173 whole entry): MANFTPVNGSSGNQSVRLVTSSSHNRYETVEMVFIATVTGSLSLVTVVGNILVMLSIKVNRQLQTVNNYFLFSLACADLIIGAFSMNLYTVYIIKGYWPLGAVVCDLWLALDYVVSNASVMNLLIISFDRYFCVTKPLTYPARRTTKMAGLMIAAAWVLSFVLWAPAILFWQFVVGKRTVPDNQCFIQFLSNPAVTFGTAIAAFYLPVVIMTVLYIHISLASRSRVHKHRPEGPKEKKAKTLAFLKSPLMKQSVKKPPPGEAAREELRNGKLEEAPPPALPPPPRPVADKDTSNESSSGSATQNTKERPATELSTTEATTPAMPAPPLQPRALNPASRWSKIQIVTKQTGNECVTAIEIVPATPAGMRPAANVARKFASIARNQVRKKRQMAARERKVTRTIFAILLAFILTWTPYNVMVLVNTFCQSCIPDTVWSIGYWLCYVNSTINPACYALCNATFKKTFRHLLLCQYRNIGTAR

Structure (SMILES): [2H]C([2H])([2H])Oc1ccc(-n2nc3c4ccc(OC([2H])([2H])[2H])cc4[nH]cc-3c2=O)cc1
- remaining at 1 h, 10 µM [1]: 91.5%
- remaining at 1 h, 10 µM [2]: 93.1%
- Activity (HEK-293T): Non-Toxic
- Activity (HepG2): Non-Toxic
- Activity (Mus musculus): Non-Toxic
- Cmax [3]: 3410 ng/mL
- Tmax [4]: 0.55 h
- AUC(0-t) at 12 h [5]: 16700 ng·h/mL
- half-life [6]: 2.64 h
- Cmax [7]: 534 ng/g
- Tmax [8]: 0.78 h
- AUC (Brain [9]): 2747.67 ng·h/g
- half-life [10]: 3.52 h
- Kp [11]: 0.17
- inhibition (INH) [12]: Not Active
- Fu (Brain [13]): 0.105
- fAUC (Brain [14]): 288.78 ng·h/g

Structure (SMILES): COc1ccc2c3nn(-c4ccc(OC)nc4)c(=O)c-3c[nH]c2c1
- remaining at 1 h, 10 µM [1]: 92.8%
- remaining at 1 h, 10 µM [2]: 74.8%
- solubility [15]: 67.2 µM (≈ 21.7 µg/mL)
- solubility [16]: 115.4 µM (≈ 37.2 µg/mL)
- inhibition [17]: Active
- Activity (Mus musculus): Non-Toxic
- Activity [18]: Active
- Activity [19]: inactive
- Activity [20]: inactive
- Activity [21]: inactive
- Activity [22]: inactive
- Activity [23]: inactive
- inhibition (INH) [12]: Not Active
